# Experimental data gathered from unrelated publications.
# Action: inhibitor
# CYP1A2: Cytochrome P450 1A2 (CYP1A2, Homo sapiens, UniProt P05177)
# SLCO1B1: Solute carrier organic anion transporter family member 1B1 (SLCO1B1, Homo sapiens, UniProt Q9Y6L6)
SMILES,target,assay,test system,conditions,quantity,result
O=C(CCCCCCC(=O)Nc1ccccc1)NO,CYP1A2,"enzyme activity, fluorescence",,,IC50,7.28 µM
CC(=O)O[C@H]1[C@H](O[C@H]2CC[C@]34C[C@]35CC[C@]3(C)[C@@H]([C@@]6(C)CC[C@@H](C(C)(C)O)O6)[C@@H](O)C[C@@]3(C)[C@@H]5C[C@H](O[C@@H]3O[C@H](CO)[C@@H](O)[C@H](O)[C@H]3O)[C@H]4C2(C)C)OC[C@@H](OC(C)=O)[C@@H]1O,CYP1A2,enzyme activity,"human, liver microsomes",,IC50,> 200 µM
NC/C(=C\F)COc1cccc(Cn2c(=S)[nH]c(=O)c3[nH]cnc32)c1,SLCO1B1,transporter uptake,,30 µM,inhibition,< 50%
CC(C)(O)[C@@H]1CC[C@](C)([C@H]2[C@@H](O)C[C@@]3(C)[C@@H]4C[C@H](O[C@@H]5O[C@H](CO)[C@@H](O)[C@H](O)[C@H]5O)[C@H]5C(C)(C)[C@@H](O[C@@H]6OC[C@@H](O)[C@H](O)[C@H]6O)CC[C@@]56C[C@@]46CC[C@]23C)O1,CYP1A2,enzyme activity,"human, liver microsomes",,IC50,> 200 µM
CSc1ccccc1C(=O)NCCn1cc(C(=O)NCc2cccc(C)n2)c(=O)c2cc3c(cc21)OC(F)(F)O3,CYP1A2,enzyme activity,"human, liver microsomes","20 min, without NADPH, with preincubation",IC50,> 100 µM
CC[C@H](C)[C@@H]([C@@H](CC(=O)N1CCC[C@H]1[C@H](OC)[C@@H](C)C(=O)N[C@@H](Cc1ccccc1)C(=O)NCCCO)OC)N(C)C(=O)[C@@H](NC(=O)[C@H](C(C)C)N(C)C)C(C)C,"Cytochrome P450 3A4 (CYP3A4, Homo sapiens, UniProt P08684)",enzyme activity,,,Ki,21.8 µM
CSc1ccccc1C(=O)NCCn1cc(C(=O)NCc2cccc(C)n2)c(=O)c2cc3c(cc21)OCO3,CYP1A2,enzyme activity,"human, liver microsomes","20 min, without NADPH, with preincubation",IC50,> 100 µM
O=C(O)COc1cccc(-c2nc(Nc3ccc4[nH]ncc4c3)c3ccccc3n2)c1,SLCO1B1,"transporter uptake, radiometric",,,IC50,0.39 µM
